Results reported in ChEMBL document CHEMBL5303300, “EUbOPEN Chemogenomics Library - Multiplex” (2023).
Where “and” joins values, the source holds several entries; their conditions need not be identical. Identical values can stand only once.

Test system: HEK-293T
Assay: Multiplex assay against HEK293T
Type: toxicity, cell-based
Settings: human, number of replicates 2
Outline: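 Tubulin, mitochondrial-mass and membrane-permeability phenotypes are per cents of healthy-nucleus cells. Cells were gated by CellPathfinder machine learning into Hoechst high-intensity objects or normal cells, normal cells into healthy, pyknosed or fragmented nuclei, and pyknosed cells into mitotic or apoptotic. Before that, live cells stained at seeding with Hoechst33342, BioTracker Green Microtubule Cytoskeleton Dye, MitoTracker Red and Annexin V Alexa Fluor 680 were imaged on a CQ1 microscope at 37°C and 5% CO2 after compound addition.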

[1] = 12 h, 1 µM, compound concentration 1 uM
[2] = 12 h, 10 µM, compound concentration 10 uM
[3] = 24 h, 1 µM, compound concentration 1 uM
[4] = 24 h, 10 µM, compound concentration 10 uM
[5] = 48 h, 1 µM, compound concentration 1 uM
[6] = 48 h, 10 µM, compound concentration 10 uM

## COc1ccc(CC[C@@H](OC(=O)[C@@H]2CCCCN2C(=O)[C@H](c2cc(OC)c(OC)c(OC)c2)C2CCCCC2)c2cccc(OCCN3CCOCC3)c2)cc1OC
[1]
  Population Apoptotic (%): 53% and 42%
  Population Fragmented Nuclei (%): 5% and 3%
  Population Healthy Nuclei (%): 82% and 83%
  Population Hoechst High Intensity Objects (%): 7% and 6%
  Population Membrane Permeable-Phenotype (%): 7% and 6%
  Population Mitochondria Different-Phenotype (%): 27% and 28%
  Population Mitotic Cells (%): 46% and 57%
  Population Normal (%): 92% and 93%
  Population Pyknosed Nuclei (%): 11% and 12%
  Population Tubulin-Different-Phenotype (%): 77% and 92%
  Total Cell Count: 574 and 636
[2]
  Population Apoptotic (%): 70% and 68%
  Population Fragmented Nuclei (%): 2%
  Population Healthy Nuclei (%): 85% and 83%
  Population Hoechst High Intensity Objects (%): 10% and 11%
  Population Membrane Permeable-Phenotype (%): 2%
  Population Mitochondria Different-Phenotype (%): 75% and 72%
  Population Mitotic Cells (%): 29% and 31%
  Population Normal (%): 89% and 88%
  Population Pyknosed Nuclei (%): 12% and 13%
  Population Tubulin-Different-Phenotype (%): 68% and 58%
  Total Cell Count: 560 and 485
[3]
  Population Apoptotic (%): 46% and 44%
  Population Fragmented Nuclei (%): 9% and 4%
  Population Healthy Nuclei (%): 81% and 86%
  Population Hoechst High Intensity Objects (%): 10% and 8%
  Population Membrane Permeable-Phenotype (%): 8% and 7%
  Population Mitochondria Different-Phenotype (%): 12% and 18%
  Population Mitotic Cells (%): 53% and 55%
  Population Normal (%): 89% and 91%
  Population Pyknosed Nuclei (%): 8%
  Population Tubulin-Different-Phenotype (%): 64% and 80%
  Total Cell Count: 873 and 879
[4]
  Population Apoptotic (%): 72% and 63%
  Population Fragmented Nuclei (%): 2%
  Population Healthy Nuclei (%): 82% and 81%
  Population Hoechst High Intensity Objects (%): 8% and 13%
  Population Membrane Permeable-Phenotype (%): 0%
  Population Mitochondria Different-Phenotype (%): 89% and 88%
  Population Mitotic Cells (%): 27% and 36%
  Population Normal (%): 91% and 86%
  Population Pyknosed Nuclei (%): 14% and 15%
  Population Tubulin-Different-Phenotype (%): 56% and 52%
  Total Cell Count: 512 and 487
[5]
  Population Apoptotic (%): 30% and 18%
  Population Fragmented Nuclei (%): 8% and 13%
  Population Healthy Nuclei (%): 87% and 83%
  Population Hoechst High Intensity Objects (%): 9% and 8%
  Population Membrane Permeable-Phenotype (%): 6%
  Population Mitochondria Different-Phenotype (%): 5% and 4%
  Population Mitotic Cells (%): 69% and 81%
  Population Normal (%): 90% and 91%
  Population Pyknosed Nuclei (%): 3% and 2%
  Population Tubulin-Different-Phenotype (%): 67% and 48%
  Total Cell Count: 1619 and 1643
[6]
  Population Apoptotic (%): 84% and 73%
  Population Fragmented Nuclei (%): 3% and 5%
  Population Healthy Nuclei (%): 84% and 83%
  Population Hoechst High Intensity Objects (%): 9% and 11%
  Population Membrane Permeable-Phenotype (%): 1%
  Population Mitochondria Different-Phenotype (%): 79% and 83%
  Population Mitotic Cells (%): 15% and 26%
  Population Normal (%): 90% and 88%
  Population Pyknosed Nuclei (%): 11%
  Population Tubulin-Different-Phenotype (%): 62% and 60%
  Total Cell Count: 551 and 526

## O=C1NC(=O)C(c2ccccc2[N+](=O)[O-])=C1Nc1ccc(O)c(Cl)c1
[1]
  Population Apoptotic (%): 41% and 45%
  Population Fragmented Nuclei (%): 4% and 2%
  Population Healthy Nuclei (%): 82% and 83%
  Population Hoechst High Intensity Objects (%): 6% and 3%
  Population Membrane Permeable-Phenotype (%): 2%
  Population Mitochondria Different-Phenotype (%): 11% and 12%
  Population Mitotic Cells (%): 58% and 54%
  Population Normal (%): 93% and 96%
  Population Pyknosed Nuclei (%): 13%
  Population Tubulin-Different-Phenotype (%): 41%
  Total Cell Count: 694 and 574
[2]
  Population Apoptotic (%): 32% and 38%
  Population Fragmented Nuclei (%): 6% and 5%
  Population Healthy Nuclei (%): 82% and 87%
  Population Hoechst High Intensity Objects (%): 4% and 7%
  Population Membrane Permeable-Phenotype (%): 6% and 4%
  Population Mitochondria Different-Phenotype (%): 8% and 5%
  Population Mitotic Cells (%): 67% and 61%
  Population Normal (%): 95% and 92%
  Population Pyknosed Nuclei (%): 11% and 7%
  Population Tubulin-Different-Phenotype (%): 34% and 31%
  Total Cell Count: 496 and 670
[3]
  Population Apoptotic (%): 40% and 37%
  Population Fragmented Nuclei (%): 4% and 3%
  Population Healthy Nuclei (%): 86% and 88%
  Population Hoechst High Intensity Objects (%): 5% and 7%
  Population Membrane Permeable-Phenotype (%): 2%
  Population Mitochondria Different-Phenotype (%): 3% and 5%
  Population Mitotic Cells (%): 59% and 62%
  Population Normal (%): 94% and 92%
  Population Pyknosed Nuclei (%): 8%
  Population Tubulin-Different-Phenotype (%): 22% and 24%
  Total Cell Count: 1100 and 894
[4]
  Population Apoptotic (%): 26% and 19%
  Population Fragmented Nuclei (%): 4% and 8%
  Population Healthy Nuclei (%): 89% and 83%
  Population Hoechst High Intensity Objects (%): 5% and 7%
  Population Membrane Permeable-Phenotype (%): 5% and 3%
  Population Mitochondria Different-Phenotype (%): 2% and 1%
  Population Mitotic Cells (%): 73% and 80%
  Population Normal (%): 94% and 92%
  Population Pyknosed Nuclei (%): 6% and 7%
  Population Tubulin-Different-Phenotype (%): 14% and 18%
  Total Cell Count: 721 and 1015
[5]
  Population Apoptotic (%): 14% and 15%
  Population Fragmented Nuclei (%): 13% and 9%
  Population Healthy Nuclei (%): 83% and 87%
  Population Hoechst High Intensity Objects (%): 7% and 9%
  Population Membrane Permeable-Phenotype (%): 5% and 4%
  Population Mitochondria Different-Phenotype (%): 0%
  Population Mitotic Cells (%): 85% and 84%
  Population Normal (%): 92% and 90%
  Population Pyknosed Nuclei (%): 2% and 3%
  Population Tubulin-Different-Phenotype (%): 12% and 11%
  Total Cell Count: 2762 and 1997
[6]
  Population Apoptotic (%): 11% and 2%
  Population Fragmented Nuclei (%): 14% and 21%
  Population Healthy Nuclei (%): 82% and 77%
  Population Hoechst High Intensity Objects (%): 6% and 9%
  Population Membrane Permeable-Phenotype (%): 7% and 8%
  Population Mitochondria Different-Phenotype (%): 0%
  Population Mitotic Cells (%): 88% and 97%
  Population Normal (%): 93% and 90%
  Population Pyknosed Nuclei (%): 3% and 1%
  Population Tubulin-Different-Phenotype (%): 7%
  Total Cell Count: 1557 and 2547

## CC(C)S(=O)(=O)c1ccccc1Nc1nc(N[C@@H]2CCCN(CCCCCCCNC(=O)COc3cccc4c3C(=O)N(C3CCC(=O)NC3=O)C4=O)C2)ncc1Cl (stereo partly drawn)
[1]
  Population Apoptotic (%): 72% and 70%
  Population Fragmented Nuclei (%): 2% and 3%
  Population Healthy Nuclei (%): 80% and 76%
  Population Hoechst High Intensity Objects (%): 8% and 16%
  Population Membrane Permeable-Phenotype (%): 0%
  Population Mitochondria Different-Phenotype (%): 61% and 50%
  Population Mitotic Cells (%): 27% and 29%
  Population Normal (%): 91% and 83%
  Population Pyknosed Nuclei (%): 17% and 19%
  Population Tubulin-Different-Phenotype (%): 75% and 73%
  Total Cell Count: 378 and 397
[2]
  Population Apoptotic (%): 48% and 67%
  Population Fragmented Nuclei (%): 4% and 5%
  Population Healthy Nuclei (%): 63% and 65%
  Population Hoechst High Intensity Objects (%): 18% and 15%
  Population Membrane Permeable-Phenotype (%): 6%
  Population Mitochondria Different-Phenotype (%): 70%
  Population Mitotic Cells (%): 51% and 32%
  Population Normal (%): 81% and 84%
  Population Pyknosed Nuclei (%): 31% and 29%
  Population Tubulin-Different-Phenotype (%): 48% and 66%
  Total Cell Count: 366 and 343
[3]
  Population Apoptotic (%): 65% and 76%
  Population Fragmented Nuclei (%): 3% and 5%
  Population Healthy Nuclei (%): 82% and 79%
  Population Hoechst High Intensity Objects (%): 12% and 14%
  Population Membrane Permeable-Phenotype (%): 1%
  Population Mitochondria Different-Phenotype (%): 65% and 63%
  Population Mitotic Cells (%): 34% and 23%
  Population Normal (%): 87% and 85%
  Population Pyknosed Nuclei (%): 14% and 15%
  Population Tubulin-Different-Phenotype (%): 69% and 67%
  Total Cell Count: 385 and 384
[4]
  Population Apoptotic (%): 79% and 70%
  Population Fragmented Nuclei (%): 6% and 3%
  Population Healthy Nuclei (%): 65% and 61%
  Population Hoechst High Intensity Objects (%): 19%
  Population Membrane Permeable-Phenotype (%): 1% and 2%
  Population Mitochondria Different-Phenotype (%): 81% and 87%
  Population Mitotic Cells (%): 20% and 30%
  Population Normal (%): 80%
  Population Pyknosed Nuclei (%): 28% and 34%
  Population Tubulin-Different-Phenotype (%): 85% and 93%
  Total Cell Count: 341 and 356
[5]
  Population Apoptotic (%): 78% and 74%
  Population Fragmented Nuclei (%): 3%
  Population Healthy Nuclei (%): 84% and 83%
  Population Hoechst High Intensity Objects (%): 12% and 14%
  Population Membrane Permeable-Phenotype (%): 0% and 1%
  Population Mitochondria Different-Phenotype (%): 66% and 57%
  Population Mitotic Cells (%): 21% and 25%
  Population Normal (%): 87% and 85%
  Population Pyknosed Nuclei (%): 11% and 13%
  Population Tubulin-Different-Phenotype (%): 66% and 57%
  Total Cell Count: 316 and 306
[6]
  Population Apoptotic (%): 78% and 74%
  Population Fragmented Nuclei (%): 6% and 5%
  Population Healthy Nuclei (%): 70% and 63%
  Population Hoechst High Intensity Objects (%): 18% and 20%
  Population Membrane Permeable-Phenotype (%): 2% and 1%
  Population Mitochondria Different-Phenotype (%): 73% and 79%
  Population Mitotic Cells (%): 21% and 25%
  Population Normal (%): 81% and 79%
  Population Pyknosed Nuclei (%): 23% and 31%
  Population Tubulin-Different-Phenotype (%): 66% and 77%
  Total Cell Count: 296 and 313
